# Activity calls are given as the source filed them. The calls are words filed in the database; no cut-off is given here.
# Columns and labels:
# Candida albicans [1] = assay: Antimicrobial activity against Candida albicans ATCC 90028 by NCCLS method; type: functional, organism-based; conditions: for IC50: Candida albicans, ATCC 90028, read-out: IC50
# Summary of the method: (§1)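 Samples serially diluted in 20% DMSO/saline, tested in duplicate. Inocula set by OD630: C. albicans RPMI pH 4.5, 1·10^4 CFU/mL; C. neoformans Sabouraud dextrose, 1·10^5; MRSA cation-adjusted Mueller-Hinton pH 7.3, 5·10^5; M. intracellulare 7H9/OADC + 5% Alamar Blue pH 7.3, 2·10^6; A. fumigatus RPMI pH 7.3 + 5% Alamar Blue, 3·10^4.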
# Cryptococcus neoformans [2] = assay: Antimicrobial activity against Cryptococcus neoformans ATCC 90113 by NCCLS method; type: functional, organism-based; summary of the method: as §1
# Staphylococcus aureus [3] = assay: Antimicrobial activity against methicillin-resistant Staphylococcus aureus ATCC 43300 by NCCLS method; type: functional, organism-based; summary of the method: as §1
# [4] = system: Mycobacterium intracellulare; assay: Antimicrobial activity against Mycobacterium intracellular ATCC 23068 by alamar blue assay; type: functional, organism-based
# Summary of the method: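 Samples serially diluted in 20% DMSO/saline, tested in duplicate. Inocula set by OD630: C. albicans RPMI pH 4.5, 1·10^4 CFU/mL; C. neoformans Sabouraud dextrose, 1·10^5; MRSA cation-adjusted Mueller-Hinton pH 7.3, 5·10^5; M. intracellulare 7H9/OADC + 5% Alamar Blue pH 7.3, 2·10^6; A. fumigatus RPMI pH 7.3 + 5% Alamar Blue, 3·10^4. Read at 630 nm or 544ex/590em before and after incubation.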
# Aspergillus fumigatus [5] = assay: Antimicrobial activity against Aspergillus fumigatus ATCC 90906 by alamar blue assay; type: functional, organism-based; conditions: for IC50: read-out: IC50; summary of the method: as §1
# Candida albicans [6] = assay: Antimicrobial activity against Candida albicans ATCC 90028 by NCCLS method in presence of 5% human serum; type: functional, organism-based
# Cryptococcus neoformans [7] = assay: Antimicrobial activity against Cryptococcus neoformans ATCC 90113 by NCCLS method in presence of 5% human serum; type: functional, organism-based
# Staphylococcus aureus [8] = assay: Antimicrobial activity against methicillin-resistant Staphylococcus aureus ATCC 43300 by NCCLS method in presence of 5% human serum; type: functional, organism-based
# [9] = system: Mycobacterium intracellulare; assay: Antimicrobial activity against Mycobacterium intracellular ATCC 23068 by alamar blue assay in presence of 5% human serum; type: functional, organism-based
# Aspergillus fumigatus [10] = assay: Antimicrobial activity against Aspergillus fumigatus ATCC 90906 by alamar blue assay in presence of 5% human serum; type: functional, organism-based
# Plasmodium berghei [11] = assay: Antimalarial activity as elimination of parasitaemia at day 28 against Plasmodium berghei NK65 infected Swiss Webster mice (Mus musculus) at 1 mg/kg/day intraperitoneal dose for 3 days; type: functional, organism-based
# Summary of the method: (§2)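 Peters 4-day suppressive test: male Swiss Webster mice (18–20 g) inoculated ip with 2·10^7 P. berghei NK-65 parasitized red cells. Compound in DMSO:PEG:water (1:3:6) given ip ~2 h post-infection, then once daily for 3 days (days 0–2). 5 mice/group; vehicle-treated control. Giemsa-stained tail blood smears read to day 28. % suppression = 100 − (treated/untreated parasitemia × 100). Cure = no parasitemia until day 28. Mice observed after each dose for signs of toxicity.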
# Plasmodium berghei [12] = assay: Antimalarial activity as elimination of parasitaemia at day 28 against Plasmodium berghei NK65 infected Swiss Webster mice (Mus musculus) at 2 mg/kg/day intraperitoneal dose for 3 days; type: functional, organism-based; summary of the method: as §2
# Plasmodium berghei [13] = assay: Antimalarial activity as reduced parasitaemia against Plasmodium berghei NK65 infected Swiss Webster mice (Mus musculus); type: functional
# Plasmodium berghei [14] = assay: Antimalarial activity as reduced parasitaemia at day 3 against Plasmodium berghei NK65 infected Swiss Webster mice (Mus musculus) at 1 mg/kg/day intraperitoneal dose for 3 days; type: functional; parameters: scale not given: the % may be the effect or the level left; summary of the method: as §2
# Plasmodium berghei [15] = assay: Antimalarial activity as reduced parasitaemia at day 3 against Plasmodium berghei NK65 infected Swiss Webster mice (Mus musculus) at 2 mg/kg/day intraperitoneal dose for 3 days; type: functional; parameters: scale not given: the % may be the effect or the level left; summary of the method: as §2
# Mus musculus = assay: Toxicity in Swiss Webster mouse at 1 mg/kg, ip administered once daily for 3 days; type: organism-based; parameters: dose 1 mg/kg, route intraperitoneal; conditions: in vivo, 72 h; summary of the method: as §2
# Leishmania donovani = assay: Antileishmanial activity against Leishmania donovani promastigotes after 48 hrs by alamar blue assay; type: functional, organism-based
# SK-MEL = assay: Cytotoxicity against human SK-MEL cells after 48 hrs by neutral red assay; type: functional, cell-based
# Summary of the method: (§3)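 Cells seeded at 25,000/well, incubated 24 h, then exposed to samples for 48 h. Viable cells measured by Neutral Red uptake. IC50 from logarithmic plots of growth inhibition vs concentration. Doxorubicin positive control, DMSO vehicle control.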
# KB = assay: Cytotoxicity against human KB cells after 48 hrs by neutral red assay; type: functional, cell-based; summary of the method: as §3
# BT-549 = assay: Cytotoxicity against human BT549 cells after 48 hrs by neutral red assay; type: functional, cell-based; conditions: BT-549, 48 h; summary of the method: as §3
# Vero [16] = assay: Cytotoxicity against african green monkey Vero cells after 48 hrs by neutral red assay; type: cell-based, Chlorocebus sabaeus; summary of the method: as §3
# LLC-PK1 = assay: Cytotoxicity against pig LLC-PK1 cells after 48 hrs by neutral red assay; type: cell-based, Sus scrofa; summary of the method: as §3
# [17] = Toxicity in RBC assessed as hemolysis; type: cell-based; conditions: Erythrocyte
# Plasmodium falciparum [18] = assay: Antimalarial activity after 72 hrs against […] Plasmodium falciparum D6 by pLDH activity; type: functional, organism-based; conditions: D6, 72 h
# Summary of the method: (§4)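 P. falciparum-infected red cells (2% parasitemia, 2% hematocrit) in RPMI-1640 with 10% human serum and 60 μg/mL amikacin, exposed to serial sample concentrations. Gassed with 90% N2/5% O2/5% CO2, incubated 37 °C for 72 h. Parasite LDH activity read colorimetrically with Malstat reagent.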
# Vero [19] = assay: Cytotoxicity against african green monkey Vero cells; type: cell-based; conditions: Chlorocebus sabaeus; summary of the method: as §3
# Plasmodium falciparum [20] = assay: Antimalarial activity after 72 hrs against chloroquine-resistant Plasmodium falciparum W2 by pLDH activity; type: functional, organism-based; conditions: W2, 72 h; summary of the method: as §4
# Plasmodium berghei [21] = assay: Antimalarial activity as reduced parasitaemia at day 10 against Plasmodium berghei NK65 infected Swiss Webster mice (Mus musculus) at 1 mg/kg/day intraperitoneal dose for 3 days; type: functional; parameters: scale not given: the % may be the effect or the level left; summary of the method: as §2
# Plasmodium berghei [22] = assay: Antimalarial activity as reduced parasitaemia at day 17 against Plasmodium berghei NK65 infected Swiss Webster mice (Mus musculus) at 1 mg/kg/day intraperitoneal dose for 3 days; type: functional, organism-based; summary of the method: as §2
# Plasmodium berghei [23] = assay: Antimalarial activity as reduced parasitaemia at day 17 against Plasmodium berghei NK65 infected Swiss Webster mice (Mus musculus) at 2 mg/kg/day intraperitoneal dose for 3 days; type: functional, organism-based; summary of the method: as §2
# Cryptococcus neoformans [24] = assay: Antimicrobial activity against Cryptococcus neoformans ATCC 90113 infected in mouse assessed as […] elimination from brain tissue at 0.0625 mg/kg/day, ip for 5 days; type: functional; conditions: route intraperitoneal
# [25] = Selectivity index, IC50 for african green monkey (Cercopithecus aethiops) Vero cells to IC50 for chloroquine-sensitive Plasmodium falciparum D6; type: functional
# Summary of the method: (§5)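 Selectivity index = IC50 against VERO cells divided by IC50 against P. falciparum (D6 or W2, respectively), each from the corresponding in-house assay.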
# [26] = Selectivity index, IC50 for african green monkey (Cercopithecus aethiops) Vero cells to IC50 for […]; type: functional; summary of the method: as §5
# [27] = Aspergillus fumigatus, ATCC 90906
smiles,measurement,setting,value
C[C@@H]1N[C@H](CCCCCCCCCCc2cc(CCCCCCCCCC[C@@H]3CC[C@H](O)[C@@H](C)N3)c3[n+](c2)CCC3)CC[C@H]1O.[Cl-] [PROSOPILOSIDINE],MFC,Candida albicans [1],inactive
same,MIC,Candida albicans [1],inactive
same,IC50,Candida albicans [1],15 µg/mL
same,IC50,Cryptococcus neoformans [2],0.4 µg/mL
same,MIC,Cryptococcus neoformans [2],0.63 µg/mL
same,IC50,Staphylococcus aureus [3],0.35 µg/mL
same,MBC,Staphylococcus aureus [3],5 µg/mL
same,MIC,Staphylococcus aureus [3],1.25 µg/mL
same,IC50,[4],0.9 µg/mL
same,MBC,[4],20 µg/mL
same,MFC,Aspergillus fumigatus [5],inactive
same,MIC,Aspergillus fumigatus [5]; [27],5 µg/mL
same,IC50,Aspergillus fumigatus [5]; [27],3 µg/mL
same,Activity,Candida albicans [6],Active
same,Activity,Cryptococcus neoformans [7],Active
same,Activity,Staphylococcus aureus [8],Active
same,Activity,[9],Active
same,Activity,Aspergillus fumigatus [10],Active
same,Activity,Plasmodium berghei [11],inactive
same,Activity,Plasmodium berghei [12],inactive
same,ED50,Plasmodium berghei [13],2 mg/kg
same,Activity,Plasmodium berghei [14],48%
same,Activity,Plasmodium berghei [15],48%
same,Activity,Mus musculus,Non-toxic
same,IC50,Leishmania donovani,0.7 µg/mL
same,IC90,Leishmania donovani,1.9 µg/mL
same,IC50,SK-MEL,4.5 µg/mL
same,IC50,KB,7.5 µg/mL
same,IC50,BT-549,8.75 µg/mL
same,IC50,Vero [16]; vero,Not Active
same,IC50,LLC-PK1; llc-pk1,Not Active
same,IC50,[17],16 µg/mL
same,IC50,Plasmodium falciparum [18],0.039 µg/mL
same,IC50,Vero [19],> 23.8 µg/mL
same,IC50,Plasmodium falciparum [20],0.095 µg/mL
same,Activity,Plasmodium berghei [21],40.5%
same,Activity,Plasmodium berghei [22],inactive
same,Activity,Plasmodium berghei [23],inactive
same,Activity,Cryptococcus neoformans [24],76%
C[C@@H]1N[C@H](CCCCCCCCCCC2=C[C@@H](CCCCCCCCCC[C@@H]3CC[C@@H](O)[C@H](C)N3)[C@@H]3CCCN3C2)CC[C@H]1O [PROSOPILOSINE],IC50,Candida albicans [1],15 µg/mL
same,IC50,Cryptococcus neoformans [2],0.8 µg/mL
same,MFC,Cryptococcus neoformans [2],1.25 µg/mL
same,IC50,Staphylococcus aureus [3],1.5 µg/mL
same,IC50,[4],2 µg/mL
same,MBC,[4],20 µg/mL
same,MFC,Aspergillus fumigatus [5]; [27],0.63 µg/mL
same,MIC,Aspergillus fumigatus [5]; [27],0.63 µg/mL
same,IC50,Aspergillus fumigatus [5]; [27],0.45 µg/mL
same,IC50,Leishmania donovani,0.65 µg/mL
same,IC50,SK-MEL,< 1.1 µg/mL
same,IC50,KB,6 µg/mL
same,IC50,"Vero [16]; Chlorocebus sabaeus, Vero, 48 h, read-out: IC50",5.7 µg/mL
same,IC50,"LLC-PK1; Sus scrofa, LLC-PK1, 48 h, read-out: IC50",1.9 µg/mL
same,IC50,Plasmodium falciparum [18],0.12 µg/mL
same,IC50,Vero [19],5.6 µg/mL
same,Ratio IC50,[25],47
same,IC50,Plasmodium falciparum [20],0.23 µg/mL
same,Ratio IC50,[26],24
